# The source made the active and inactive calls. The rule behind the calls is not given here.
# Key:
# [1] = tested on: Nc1ccn([C@@H]2O[C@H](CO)[C@@H](O)[C@H]2F)c(=O)n1; conditions: Homo sapiens; HepG2
# [2] = tested on: Nc1ccn([C@@H]2O[C@H](CO)[C@@H](O)C2(F)F)c(=O)n1; conditions: Homo sapiens; HepG2
# [3] = tested on: C[C@@]1(O)[C@H](O)[C@@H](CO)O[C@H]1n1ccc(N)nc1=O; conditions: Homo sapiens; HepG2
# [4] = tested on: C[C@@]1(F)[C@H](O)[C@@H](CO)O[C@H]1n1ccc(N)nc1=O; conditions: Homo sapiens; HepG2
# [5] = tested on: C[C@@H]1[C@H](O)[C@@H](CO)O[C@H]1n1ccc(N)nc1=O; conditions: Homo sapiens; HepG2
# [6] = tested on: Nc1ccn([C@@H]2O[C@H](CO)[C@@H](O)[C@H]2F)c(=O)n1; conditions: Homo sapiens; HepG2; remark: listed apart in the source
# [7] = tested on: Nc1ccn([C@@H]2O[C@H](CO)[C@@H](O)C2(F)F)c(=O)n1; conditions: Homo sapiens; HepG2; remark: listed apart in the source
# [8] = tested on: C[C@@]1(O)[C@H](O)[C@@H](CO)O[C@H]1n1ccc(N)nc1=O; conditions: Homo sapiens; HepG2; remark: listed apart in the source
# [9] = tested on: C[C@@]1(F)[C@H](O)[C@@H](CO)O[C@H]1n1ccc(N)nc1=O; conditions: Homo sapiens; HepG2; remark: listed apart in the source
# [10] = tested on: C[C@@H]1[C@H](O)[C@@H](CO)O[C@H]1n1ccc(N)nc1=O; conditions: Homo sapiens; HepG2; remark: listed apart in the source
# [11] = target: T1, Uridine-cytidine kinase 1 (Homo sapiens) (UniProt Q9HA47); assay: Ratio of Kcat to Km for UCK1 activity expressed in Huh7 cells; format: cell-based; conditions: Huh-7
# T1 sequence (whole entry): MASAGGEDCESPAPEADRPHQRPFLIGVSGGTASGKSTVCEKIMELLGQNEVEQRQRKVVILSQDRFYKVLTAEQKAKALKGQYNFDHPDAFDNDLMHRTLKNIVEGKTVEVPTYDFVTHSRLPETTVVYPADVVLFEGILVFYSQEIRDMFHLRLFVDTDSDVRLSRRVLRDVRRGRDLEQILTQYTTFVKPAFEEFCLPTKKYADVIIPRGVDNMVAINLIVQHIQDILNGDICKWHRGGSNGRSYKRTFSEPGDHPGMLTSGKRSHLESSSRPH
# How it was run: (§1)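 His-tagged human UCK-1 cloned from Huh-7 cells, assayed at 25°C by pyruvate kinase/lactate dehydrogenase coupling, NADH oxidation at 340 nm. Buffer 64 mM Tris-HCl pH 7.5, 1 mM ATP, Mg2+, phosphoenolpyruvate. Enzyme 41 nM, or 410 nM for 2′-C-methyl cytidines. Substrate concentration varied. Steady-state parameters reported as mean ± SD.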
# [12] = target: T1, Uridine-cytidine kinase 1 (Homo sapiens); assay: Activity of human UCK1 expressed in Huh7 cells assessed as phosphorylation by coupled enzyme assay; format: cell-based; conditions: Huh-7
# How it was run: as §1
# Hepacivirus hominis [13] = assay: Ratio of Kcat to Km for HCV NS5B RNA polymerase S282T mutant
# How it was run: (§2)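 Steady-state assay with purified 21-aa C-terminally truncated HCV NS5B (S282T) on minus-IRES RNA template. Conditions: 50 mM HEPES pH 7.5, 1 mM MgCl2, 0.75 mM MnCl2, 2 mM DTT, [α-32P]UTP tracer, 27°C. One NTP varied, other three held at saturating levels. Rates came from product time courses; products were dot-blotted on Hybond N+ and counted by scintillation.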
# Hepacivirus hominis [14] = assay: Activity of HCV NS5B RNA polymerase assessed as incorporation of 32P-UMP into RNA
# How it was run: (§3)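 Recombinant C-terminal 21-aa truncated HCV NS5B on minus IRES RNA template, 50 mM HEPES pH 7.5, 1 mM MgCl2, 0.75 mM MnCl2, 2 mM DTT, [α-32P]UTP, 27°C. One NTP varied, other three fixed at saturating levels. Aliquots quenched with EDTA/NaCl/citrate, product retained on Hybond N+ membrane, counted by scintillation. Rates from time-course slopes, fit for steady-state parameters.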
# Hepacivirus hominis [15] = assay: Ratio of Kcat to Km for HCV NS5B RNA polymerase
# How it was run: as §3
# HepG2 [16] = assay: Ratio of Kcat to Km for NDPK activity expressed in HepG2 cells; format: cell-based; conditions: Homo sapiens
# How it was run: (§4)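 Human NDPK cloned from HepG2 cells, 216 nM, 37°C, with 1 mM ATP in Tris-HCl pH 7.5 coupled to pyruvate kinase/lactate dehydrogenase. NADH oxidation read at 340 nm. Diphosphate substrate concentration varied, Km and kcat as mean ± SD.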
# HepG2 [17] = assay: Activity of human NDPK expressed in HepG2 cells assessed as phosphorylation by coupled enzyme assay; format: cell-based
# How it was run: as §4
# Hepacivirus hominis [18] = assay: Inhibition of HCV NS5B RNA polymerase S282T mutant assessed as incorporation of 32P-UMP into RNA
# How it was run: (§5)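 Purified 21-aa C-terminally truncated NS5B (S282T; wild type for comparison) on minus-IRES template, run in 50 mM HEPES pH 7.5 with 1 mM MgCl2, 0.75 mM MnCl2, 2 mM DTT and [α-32P]UTP at 27°C. Natural substrate and inhibitor were both varied against fixed remaining NTPs (UTP 10 μM, others 100 μM). Product was membrane-captured and counted. Ki was obtained by fitting a competitive inhibition equation.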
# Hepacivirus hominis [19] = assay: Ratio of Ki to Km for HCV NS5B RNA polymerase
# How it was run: (§6)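 Steady-state Ki against truncated NS5B (wild-type and S282T) on minus IRES template, 27°C, HEPES pH 7.5 with Mg2+/Mn2+/DTT and [α-32P]UTP. For ATP analog, UTP 10, GTP and CTP 100 μM, ATP and inhibitor varied. For CTP analogs, UTP 10, ATP and GTP 100 μM, CTP and inhibitor varied. Membrane-bound product counted, rates fit to competitive inhibition.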
# [20] = tested on: RNA-directed RNA polymerase (Hepacivirus hominis), O39930 [S282T]; assay: Ratio of Ki to Km for HCV NS5B RNA polymerase S282T mutant
# How it was run: as §5
# Hepacivirus hominis [21] = assay: Inhibition of HCV NS5B RNA polymerase assessed as incorporation of 32P-UMP into RNA
# How it was run: as §6
# Hepacivirus hominis [22] = assay: Ratio of Ki/Km of HCV NS5B RNA polymerase S282T mutant to Ki/Km of HCV NS5B RNA polymerase
# How it was run: as §5
# [23] = target: T1, Uridine-cytidine kinase 1 (Homo sapiens); assay: Ratio of Kcat to Km for UCK1 activity expressed in Huh7 cells up to 1 mM; format: cell-based; conditions: Huh-7
# How it was run: as §1
# [24] = target: T1, Uridine-cytidine kinase 1 (Homo sapiens); assay: Activity of human UCK1 expressed in Huh7 cells assessed as phosphorylation up to 1 mM by coupled enzyme assay; format: cell-based; conditions: Huh-7
# How it was run: as §1
# [25] = target: T1, Uridine-cytidine kinase 1 (Homo sapiens); assay: Activity of human UCK1 expressed in Huh7 cells assessed as phosphorylation up to 3 mM by coupled enzyme assay; format: cell-based; conditions: Huh-7
# How it was run: as §1
# [26] = target: T1, Uridine-cytidine kinase 1 (Homo sapiens); assay: Ratio of Kcat to Km for UCK1 activity expressed in Huh7 cells up to 3 mM; format: cell-based; conditions: Huh-7
# How it was run: as §1
# [27] = tested on: Nc1ncnc2c1ncn2[C@@H]1O[C@H](COP(=O)(O)OP(=O)(O)OP(=O)(O)O)[C@@H](O)[C@H]1O; assay: (§7) Activity of HCV NS5B RNA polymerase S282T assessed as incorporation of 32P-UMP into RNA; conditions: Hepacivirus hominis
# How it was run: as §2
# [28] = tested on: O=c1ccn([C@@H]2O[C@H](COP(=O)(O)OP(=O)(O)OP(=O)(O)O)[C@@H](O)[C@H]2O)c(=O)[nH]1; assay: as §7; conditions: Hepacivirus hominis
# How it was run: as §2
# [29] = tested on: Nc1nc2c(c(=O)[nH]1)NCN2[C@@H]1O[C@H](COP(=O)(O)OP(=O)(O)OP(=O)(O)O)[C@@H](O)[C@H]1O; assay: as §7; conditions: Hepacivirus hominis
# How it was run: as §2
# [30] = tested on: Nc1ccn([C@@H]2O[C@H](COP(=O)(O)OP(=O)(O)OP(=O)(O)O)[C@@H](O)[C@H]2O)c(=O)n1; assay: as §7; conditions: Hepacivirus hominis
# How it was run: as §2
# Chain of Deoxycytidine kinase (Homo sapiens), P27707 (P27707 whole entry): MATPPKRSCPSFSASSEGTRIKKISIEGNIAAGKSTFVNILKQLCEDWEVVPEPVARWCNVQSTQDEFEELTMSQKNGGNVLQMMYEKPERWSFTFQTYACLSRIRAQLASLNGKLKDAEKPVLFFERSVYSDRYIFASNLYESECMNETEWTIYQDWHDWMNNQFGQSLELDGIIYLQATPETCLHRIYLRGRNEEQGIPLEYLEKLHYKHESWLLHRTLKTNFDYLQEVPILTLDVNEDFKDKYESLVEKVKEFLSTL
compound,measurement,setting,value
"Deoxycytidine kinase (Homo sapiens), P27707",kcat/Km,[1],11000 M⁻¹ s⁻¹
same,kcat/Km,[2],27000 M⁻¹ s⁻¹
same,kcat/Km,[3],12 M⁻¹ s⁻¹
same,kcat/Km,[4],190 M⁻¹ s⁻¹
same,kcat/Km,[5],1000 M⁻¹ s⁻¹
same,Km,[6],4.7 µM
same,kcat,[6],0.05 s⁻¹
same,Km,[7],1.4 µM
same,kcat,[7],0.038 s⁻¹
same,Km,[8],914 µM
same,kcat,[8],0.011 s⁻¹
same,Km,[9],81.2 µM
same,kcat,[9],0.016 s⁻¹
same,Km,[10],46.2 µM
same,kcat,[10],0.048 s⁻¹
C[C@@]1(O)[C@H](O)[C@@H](CO)O[C@H]1n1ccc(N)nc1=O,Activity,[11],inactive
same,Activity,[12],inactive
Nc1ccn([C@@H]2O[C@H](COP(=O)(O)OP(=O)(O)OP(=O)(O)O)[C@@H](O)[C@H]2O)c(=O)n1,kcat/Km,Hepacivirus hominis [13],1.32 M⁻¹ s⁻¹
same,Km,Hepacivirus hominis [14],13.7 µM
same,kcat,Hepacivirus hominis [14],2.53e-05 s⁻¹
same,kcat/Km,Hepacivirus hominis [15],1.83 M⁻¹ s⁻¹
O=c1ccn([C@@H]2O[C@H](COP(=O)(O)OP(=O)(O)OP(=O)(O)O)[C@@H](O)[C@H]2O)c(=O)[nH]1,kcat/Km,Hepacivirus hominis [13],11.5 M⁻¹ s⁻¹
same,Km,Hepacivirus hominis [14],0.4 µM
same,kcat,Hepacivirus hominis [14],2.13e-05 s⁻¹
same,kcat/Km,Hepacivirus hominis [15],53.3 M⁻¹ s⁻¹
Nc1ncnc2c1ncn2[C@@H]1O[C@H](COP(=O)(O)OP(=O)(O)OP(=O)(O)O)[C@@H](O)[C@H]1O,kcat/Km,Hepacivirus hominis [13],10.7 M⁻¹ s⁻¹
same,Km,Hepacivirus hominis [14],2.7 µM
same,kcat,Hepacivirus hominis [14],3.33e-05 s⁻¹
same,kcat/Km,Hepacivirus hominis [15],12.3 M⁻¹ s⁻¹
Nc1ccn([C@@H]2O[C@H](COP(=O)(O)OP(=O)(O)O)[C@@H](O)[C@H]2O)c(=O)n1,kcat/Km,HepG2 [16],600000 M⁻¹ s⁻¹
same,Km,HepG2 [17],307 µM
same,kcat,HepG2 [17],183 s⁻¹
C[C@@]1(O)[C@H](O)[C@@H](COP(=O)(O)OP(=O)(O)OP(=O)(O)O)O[C@H]1n1cnc2c(N)ncnc21,Km,Hepacivirus hominis [18],0.26 µM
same,Ki/Km,Hepacivirus hominis [19],0.56
same,Ki/Km,[20],84
same,Km,Hepacivirus hominis [21],2.7 µM
same,Ratio,Hepacivirus hominis [22],150
Nc1ccn([C@H]2C[C@H](O)[C@@H](CO)O2)c(=O)n1,Activity,[23],inactive
same,Activity,[11],inactive
same,Activity,[12],inactive
same,Activity,[24],inactive
C[C@@]1(F)[C@H](O)[C@@H](CO)O[C@H]1n1ccc(N)nc1=O,Activity,[25],inactive
same,Activity,[26],inactive
same,Activity,[11],inactive
same,Activity,[12],inactive
"RNA-directed RNA polymerase (Hepacivirus hominis), O39930 S282T",Km,[27],0.26 µM
same,kcat,[27],0.000167 s⁻¹
same,Km,[28],0.18 µM
same,kcat,[28],0.000125 s⁻¹
same,Km,[29],5 µM
same,kcat,[29],0.000198 s⁻¹
same,Km,[30],2.7 µM
same,kcat,[30],0.000214 s⁻¹
C[C@@]1(F)[C@H](O)[C@@H](COP(=O)(O)OP(=O)(O)O)O[C@H]1n1ccc(N)nc1=O,kcat/Km,HepG2 [16],15000 M⁻¹ s⁻¹
same,Km,HepG2 [17],1380 µM
same,kcat,HepG2 [17],21 s⁻¹
C[C@@]1(F)[C@H](O)[C@@H](COP(=O)(O)OP(=O)(O)OP(=O)(O)O)O[C@H]1n1ccc(N)nc1=O,Km,Hepacivirus hominis [18],2.7 µM
same,Ki/Km,Hepacivirus hominis [19],0.31
same,Ki/Km,[20],0.93
same,Km,Hepacivirus hominis [21],13.7 µM
same,Ratio,Hepacivirus hominis [22],3
C[C@@]1(O)[C@H](O)[C@@H](COP(=O)(O)OP(=O)(O)OP(=O)(O)O)O[C@H]1n1ccc(N)nc1=O,Km,Hepacivirus hominis [18],2.7 µM
same,Ki/Km,Hepacivirus hominis [19],0.12
same,Ki/Km,[20],1.4
same,Km,Hepacivirus hominis [21],13.7 µM
same,Ratio,Hepacivirus hominis [22],12

# — ChEMBL document CHEMBL1142170, “Mechanism of activation of beta-D-2'-deoxy-2'-fluoro-2'-c-methylcytidine and inhibition of hepatitis C virus NS5B RNA polymerase” (Antimicrob Agents Chemother, 2007)
